The text below walks through data of PubChem BioAssay AID493160 (Sanford-Burnham Center for Chemical Genomics, 2011).

Hit rate of the full screen: of about 340,000 compounds, about 540 (0.16%) were called active.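 Rule for the calls: active = inhibition above about 35% when tested at 20 µM (limit read from the data); inactive = the rest.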 Many of the other results were omitted from the sample, so actives are more common in it than they were.

Chain of Hexokinase HKDC1 (Homo sapiens) (Q2TB90 whole entry, looked up): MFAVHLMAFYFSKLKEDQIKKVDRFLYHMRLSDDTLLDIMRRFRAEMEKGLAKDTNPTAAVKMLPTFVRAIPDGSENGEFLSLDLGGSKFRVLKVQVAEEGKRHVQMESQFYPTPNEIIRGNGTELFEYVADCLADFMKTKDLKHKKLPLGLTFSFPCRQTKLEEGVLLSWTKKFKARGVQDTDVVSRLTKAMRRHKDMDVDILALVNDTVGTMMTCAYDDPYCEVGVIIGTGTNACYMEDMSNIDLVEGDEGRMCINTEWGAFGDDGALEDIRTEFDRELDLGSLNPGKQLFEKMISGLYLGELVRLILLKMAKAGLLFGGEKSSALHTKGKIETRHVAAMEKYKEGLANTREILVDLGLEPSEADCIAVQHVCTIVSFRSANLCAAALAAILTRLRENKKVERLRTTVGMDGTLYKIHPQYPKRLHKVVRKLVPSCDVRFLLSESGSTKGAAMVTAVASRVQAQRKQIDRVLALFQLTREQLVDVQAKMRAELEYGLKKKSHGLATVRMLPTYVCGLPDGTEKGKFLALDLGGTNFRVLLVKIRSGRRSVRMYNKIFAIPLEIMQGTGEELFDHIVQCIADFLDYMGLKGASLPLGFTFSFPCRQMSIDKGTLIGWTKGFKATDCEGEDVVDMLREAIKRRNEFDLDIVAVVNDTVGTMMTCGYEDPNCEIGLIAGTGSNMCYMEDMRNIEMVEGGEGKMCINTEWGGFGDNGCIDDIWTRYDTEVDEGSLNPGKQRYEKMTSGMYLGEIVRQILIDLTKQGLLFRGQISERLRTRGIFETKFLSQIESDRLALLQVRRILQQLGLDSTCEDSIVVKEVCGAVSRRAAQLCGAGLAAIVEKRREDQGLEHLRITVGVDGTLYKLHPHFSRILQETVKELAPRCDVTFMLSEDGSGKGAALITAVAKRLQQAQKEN

In the assay the target is Hexokinase HKDC1 (Homo sapiens) (UniProt Q2TB90). The experiment in a line: blockers of human HKDC1 enzyme activity – biochemical, fluorescence, uHTS, primary screen (AID 493160).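 Note: plate controls were DMSO wells with enzyme for no effect and DMSO wells lacking enzyme for full effect.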 To be noted: recombinant HKDC1, G6PDH/diaphorase resazurin coupled fluorescence; at 20 µM; active compounds read high. A digest of the protocol: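 System: Recombinant HKDC1 hexokinase | Amount: HKDC1 at 5 µg/mL | Reagent: Glucose with 1 mM ATP | Doses: Single 20 µM dose | Incubation: Reaction time 90 min, room temperature, protected from light | Signal: Coupled resazurin fluorescence, excitation 525 nm, emission 613 nm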
Turning to `CC(C)(C)OC(=O)N(Cc1ccccc1)Cc1ccc(OCc2cccc(NC(=O)c3ccccc3)c2)cc1`, the inhibition was -0.76% (inactive).
Then `CC(Cc1cccs1)N(Cc1ccc(Cl)cc1)C(=O)c1ccncc1` (stereo unspecified), with 3.31% (inactive); and `COc1ccccc1CNC(=O)[C@@H]1CCCN1C(=O)[C@@H]1Cc2ccccc2CN1C(=O)OC(C)(C)C`, with 3.72% (inactive).
With `Cc1cc(Cl)c2oc(C(=O)N3CCC(O)(c4ccccc4)CC3)c(C)c2c1` the figure was -1.23% (inactive); with `Cc1ccc(N(C(=O)c2ccc(S(=O)(=O)N(C)C)cc2)C2C=CS(=O)(=O)C2)cc1` (stereo unspecified), -6.81% (inactive); with `CCC(C)NC(=O)c1cc(Cl)ccc1OC` (stereo unspecified), -12.3% (inactive).
Consider `Cc1ccc(C(C)(C)C)c(OCCCCN2CCCC2)c1`, for which the inhibition is -1.47% (inactive).
Then `CCN(C[C@H]1N[C@@](Cc2ccccc2)(C(=O)OC)[C@H]2C(=O)N(Cc3ccccc3)C(=O)[C@@H]12)C(=O)c1ccc(C)cc1`, with -6.61% (inactive).
With `Clc1ccc(C[n+]2cc(-c3ccc(Cl)cc3)n3c2CCC3)cc1` the figure was -3.08% (inactive); with `COc1ccc(CN(Cc2ccc(OC)cc2)C(=O)c2cccs2)cc1`, 1.52% (inactive); with `N/C(=N\c1nc2ccccc2o1)NC(=O)C(Cc1ccccc1)N1C(=O)c2ccccc2C1=O` (stereo unspecified), -5.13% (inactive).
Regarding `O=C(Nc1cc(-c2nn(CC(=O)N3CCCCC3)c(=O)c3ccccc23)ccc1N1CCOCC1)c1ccc(Cl)cc1`, the inhibition is -2.81% (inactive).
With `Cc1nnnn1/C(=C\c1ccccc1)C(=O)OCC(=O)N1CC2(C)CC1CC(C)(C)C2` (stereo unspecified) the figure was -1.75% (inactive); with `CCc1c(Nc2ccccc2Cl)nc(N)[nH]c1=O`, -5.05% (inactive).
With `COc1ccc(Cl)cc1C(=O)NNC(=O)c1nc2nc(C)cc(C)n2n1` the figure was 0.07% (inactive); with `O=S(=O)(Nc1ccc(O)c2ccccc12)c1ccc(OC(F)(F)F)cc1`, 52% (active).
Turning to `Cc1nc2ccc(N)nc2nc1C`, the inhibition was -5.39% (inactive).
Consider `CCOC(=O)C(C)n1nc(-c2ccccc2)c2ccccc2c1=O` (stereo unspecified), for which the inhibition is -7.97% (inactive).
Then `Cc1cccc(-n2c(SCC(=O)Nc3cccc(S(=O)(=O)NC4=NCCCCC4)c3)nc3ccccc3c2=O)c1C`, with 1.69% (inactive); and `COc1ccc(C(CCN(Cc2ccc(OC)c(OC)c2)C(=O)CCl)c2ccccc2)cc1` (stereo unspecified), with 35.4% (active); and `Cc1cc(C)c(S(=O)(=O)N2CCOCC2)cc1C`, with -10.1% (inactive).
With `Cc1cc(C)c2oc(C(=O)Nc3ccc(S(=O)(=O)Nc4nccc(C)n4)cc3)cc(=O)c2c1` the figure was 0.48% (inactive).
With `Cc1ccc(S(=O)(=O)NC(=O)COc2ccccc2C)cc1` the figure was -6.13% (inactive); with `CC(NC(=O)c1ccccc1)C(=O)Nc1ccccc1` (stereo unspecified), -6.92% (inactive); with `CN1CCN(c2ccccc2NC(=O)COc2ccc(C3CCCCC3)cc2)CC1`, -0.75% (inactive).
For the compound `CCOC(=O)CCP(=O)(O)C(O)(c1ccccc1)c1ccccc1`, the inhibition is -11.5% (inactive).
As for `Cc1cc(C(=O)CCl)c(C)n1CC1COc2ccccc2O1` (stereo unspecified), the inhibition is 38.2% (active).
Then `CCCCN(C(=O)c1ccc2ccccc2c1)c1c(N)n(CCCC)c(=O)[nH]c1=O`, with -1.92% (inactive).
`CCn1cc(C(=O)NCc2ccc3c(c2)OCO3)c2cc(OC)c(OC)cc2c1=O`: the inhibition was 37.8% (active).
Regarding `CC(=O)N1CSCC1C(=O)O` (stereo unspecified), the inhibition is -1.3% (inactive).
With `CC(C)(C)NC(=O)CSc1nnc(NC(=O)CCc2ccccc2)s1` the figure was -2.99% (inactive).
On to `CCCCCC1CC(COc2ccccc2)OC1=O` (stereo unspecified), for which the inhibition was -1.3% (inactive).
With `OC(COCc1ccco1)CN1CCN(c2ccccc2)CC1` (stereo unspecified) the figure was -10.6% (inactive); with `COc1ccc(C(=O)Nc2cc(S(=O)(=O)N3CCCC3)ccc2Cl)cc1`, 1.91% (inactive); with `C=CCn1c(CCNC(=O)c2ccccc2F)nnc1SCC(=O)Nc1ccc(OC)cc1`, -6.44% (inactive).
Then `CCN(CC(=O)Nc1ccc2c(c1)OCO2)S(=O)(=O)c1ccccc1`, with -0.97% (inactive); and `CC(C)CCSc1ncnc2c1oc1nc3c(cc12)COC(C)(C)C3`, with 1.9% (inactive); and `Cc1cc(-c2n[nH]c(=S)n2/N=C/C(Br)=C/c2ccccc2)n[nH]1`, with 29.1% (inactive).
On to `CC(C)(C)Nc1c(N)c(=O)oc2ccccc12`, for which the inhibition is 44.6% (active).
Regarding `COc1ccc(CCNc2nc3ccc(C)cc3n3cnnc23)cc1OC`, the inhibition is 8.2% (inactive).
Then `O=C1C(=O)N(CCCN2CCOCC2)C(c2ccc([N+](=O)[O-])cc2)/C1=C(\O)c1ccc2c(c1)OCCO2` (stereo unspecified), with -4.72% (inactive); and `Nc1ccc2nc3c(=O)[nH]c(=S)[nH]c3nc2c1`, with 69.9% (active); and `N#CCSc1nc2ccc(N3CCOCC3)cc2c(=O)n1CCc1ccccc1`, with 10.5% (inactive).
On to `Cc1ccsc1C(=O)OCC(=O)c1cc(C)n(CC2CCCO2)c1C` (stereo unspecified), for which the inhibition is 1.95% (inactive).
For `CCCC(=O)N1CCC(CCC(=O)NC2CC2)CC1`, the inhibition was -4.77% (inactive).
With `Cc1cccc(-n2ncc3c(=O)[nH]c(SCC(=O)Nc4cc(C)on4)nc32)c1` the figure was -3.1% (inactive); with `COc1ccccc1CNS(=O)(=O)c1ccc(C)cc1`, -4.09% (inactive); with `Cc1onc(-c2ccc(Cl)cc2)c1-c1ccnn1S(=O)(=O)c1ccc(Cl)cc1`, 0.4% (inactive).
Regarding `CC1CN(C2CCCCC2)c2nc3c(c(=O)n(C)c(=O)n3C)n2C1` (stereo unspecified), the inhibition was 3.52% (inactive).
Then `O=C(c1cccnc1)N(Cc1ccccc1)C(=O)c1cccnc1`, with -5.95% (inactive); and `CC1(C)OC(=O)C(=CSc2ccc(C(C)(C)C)cc2)C(=O)O1`, with -2.23% (inactive).
With `CC(C)C[C@H](NC(=O)N1CC(=O)Nc2ccccc21)C(=O)N[C@H](Cc1ccccc1)C(=O)O`, the inhibition is -0.33% (inactive).
With `CCCc1nc2oc3c(OCC)ncnc3c2c2c1COC(C)(C)C2` the figure was 37.7% (active).
For `O=C1Nc2cc(C(=O)N3CCC(N4CCCCC4)CC3)ccc2S/C1=C\c1ccccc1`, the inhibition is -1.91% (inactive).
With `CCN(CC)C(=O)C(=O)c1cn(CC(=O)NCc2ccc3c(c2)OCO3)c2ccccc12` the figure was -5.09% (inactive).
For the compound `COc1ccc(CCNC(=O)C(Sc2ccccn2)c2ccccc2)cc1OC` (stereo unspecified), the inhibition was -5.11% (inactive).
For the compound `COc1cc2c3c(c1)/C(=C1/SC(=S)NC1=O)C(=O)N3C(C)(C)C=C2C`, the inhibition is -4.38% (inactive).
As for `CCCCN(C(=O)c1cccc(N2C(=O)c3ccccc3C2=O)c1)c1c(N)n(CCCC)c(=O)[nH]c1=O`, the inhibition was -1.42% (inactive).
With `O=C(O)CCCCCCCCCC[n+]1ccccc1` the figure was -10.3% (inactive); with `O=C(c1cccnc1)N(c1cc2sc(=O)oc2c2ccccc12)S(=O)(=O)c1ccccc1`, 38.2% (active); with `O=C(Nc1cc(S(=O)(=O)N2CCOCC2)ccc1Cl)c1cc(=O)c2ccccc2o1`, 12.4% (inactive).
With `Cc1ccnc(SCC(=O)Nc2cccc(S(=O)(=O)N3CCOCC3)c2)n1`, the inhibition was 0.74% (inactive).
With `Cc1cc(=O)[nH]c2nnnn12` the figure was 7.5% (inactive); with `COc1ccc(N(CC(=O)N/N=C/c2cccc3c2OCCO3)S(=O)(=O)c2ccc(NC(C)=O)cc2)cc1`, 38.1% (active).
Then `O=C(Cn1c2[n+](c3ccc(C(F)(F)F)cc31)CCCCC2)Nc1c(F)cccc1F`, with 1.03% (inactive); and `COc1ccc(NC(=O)CSc2ccc(-c3ccco3)nn2)c(OC)c1`, with 47.3% (active).
With `CCn1cc(C(=O)OCC(=O)Nc2cccc(C)c2)c(=O)c2ccc(C)nc21` the figure was -3.21% (inactive); with `Cc1ccc(CNC(=O)CCNS(=O)(=O)c2cccc3nonc23)cc1`, 10.6% (inactive).
Consider `O=C(NCC1CCCO1)c1ccc(S(=O)(=O)Nc2ccc(F)cc2)cc1` (stereo unspecified), for which the inhibition was 0.46% (inactive).
Then `Cn1nc(C(F)(F)F)cc1-c1ccc(/C=C(\C#N)C(=O)c2cccc(C(F)(F)F)c2)s1`, with 13.8% (inactive); and `CCOc1ccccc1-c1nc(CN2CCC(C(=O)N3CCOCC3)CC2)c(C)o1`, with -3.93% (inactive).
Consider `O=C(NCc1ccc2c(c1)OCO2)c1c(O)nc2sccn2c1=O`, for which the inhibition was 6.57% (inactive).
Turning to `CC(CNC(=O)c1ccc(N)cc1)NC(=O)c1ccc(N)cc1` (stereo unspecified), the inhibition is -6.68% (inactive).
With `CCC1SC2=NCCN2C1(O)c1ccc(Cl)cc1` (stereo unspecified), the inhibition is 10.4% (inactive).
`O=S(=O)(NN=C1CCCCCCC1)c1ccc(Br)cc1`: the inhibition is 3.73% (inactive).
Then `CC1CN(C2CCN(C(=O)COc3ccccc3)CC2)CC(C)O1` (stereo unspecified), with 1.62% (inactive); and `O=C(NC1=CC(=O)c2ccccc2C1=O)c1ccccc1`, with 54.1% (active).
`COC(=O)[C@H](Cc1ccccc1)NC(=O)Nc1ccc(S(N)(=O)=O)cc1`: the inhibition was 1.79% (inactive).
In the case of `CN(C)c1ccc(C(=S)N2CCN(C(=S)Nc3ccc(Cl)cc3)CC2)cc1`, the inhibition is 7.9% (inactive).
On to `C=C(C)c1cccc(C(C)(C)NC(=O)NCCN(CC)CC)c1`, for which the inhibition was 13% (inactive).
Then `CCN(CC)C(=O)[C@H]1CC(CC(=O)NCc2ccco2)C(=O)N2CCc3c([nH]c4ccccc34)[C@]12C` (stereo partly specified), with -4.97% (inactive); and `COCCCNC(NC(=O)c1ccc(OC)cc1)C(Cl)(Cl)Cl` (stereo unspecified), with -2.25% (inactive); and `CCOC(=O)CSc1nc2ccc(C)cc2n2cnnc12`, with 53% (active).
With `COc1cc(CO)ccc1OCC(=O)Nc1cccc2ccccc12` the figure was -1.93% (inactive); with `CCCCc1nc(SCC(=O)Nc2nnc(C(C)C)s2)n[nH]1`, -4.74% (inactive).
With `CCOC(=O)C1CCN(C(=O)CC2C(=O)N(Cc3ccccc3)C(C)c3nc4ccccc4n32)CC1` (stereo unspecified) the figure was -7.65% (inactive).
